High-throughput results as filed in PubChem.
An excerpt weighted towards active compounds, which were near 1.6% of everything screened.
Rpn11 inh: Rpn11 (human) deubiquitinase inhibition. O00487. human 26S proteasome, Ub4-pepOG fluorescence polarization; 20S core pre-blocked with epoxomicin. calls only at 20 µM. actives 0.59% (n = 360,000). AID 588493;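 active means inhibition at 20 µM, scaled to each plate's controls, above about 33%, limit read from the data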
TPT1 inh: C. albicans TPT1 enzyme inhibition; recombinant caTPT1, FP RNA substrate dephosphorylation; inhibition, % at 5 µM; actives 0.81% (n = 300,000); AID 1962;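 active means inhibition above the mean of all tested compounds plus 3 SD, set per screening campaign, cut at about 24% in these data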;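 further: plate controls were DMSO alone for no effect and ferristatin control at 100 nM for full effect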
CSN inh: CSN deneddylation inhibition. Q92905. Purified CSN, SCF-Nedd8-OG deneddylation, fluorescence polarization. inhibition, % at 12.5 µM. actives 0.38% (n = 360,000);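 active means pattern-corrected inhibition above about 35%, with an unprinted fluorescence ratio check between 0.5 and 1.5, limit read from the data, passing the limit was not always enough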;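 further: 0% = enzyme with substrate and 100% = substrate without enzyme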
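Material: purified human Csn5 enzyme expressed in HEK293T cells / Medium: Tris buffer pH 7.5, NaCl, DTT, Tween-20, trehalose, ovalbumin / Compound dosing: 12.5 µM single point / Schedule: 90 min incubation of compound, enzyme and substrate at room temperature / Signal: fluorescence polarization of the substrate / Control set: no-enzyme wells high, enzyme-with-substrate wells low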
PKA-R1A activ: PKA-R1A complex activation; P00514+P68181; PKA-R1A dissociation, Cy5-IP20 fluorescence polarization; scaled: DMSO 0%, 113 µM cGMP 100%; actives 0.083% (n = 340,000); AID 504707; activation, % at 11.4 µM;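 active means percent activation above the mean of all tested compounds plus 3 SD, cut at about 19% in these data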;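 further: higher means more PKAc released from R1A so a rise in polarization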
HNF4A DNA FP: change in binding of human HNF4 alpha to DNA | actives 0.3% (n = 360,000) | activity change, % at 10 µM | P41235 | HNF4a-FITC DNA binding, fluorescence polarization, 1 h | AID 1224865; in the data active means activity change above about 30%, passing the limit was not always enough
PKA-R2B activ: activates the human PKA-R2B holoenzyme complex | activation, % at 11.4 µM | AID 504700 | PKA-R2B holoenzyme dissociation, Cy5-IP20 fluorescence polarization; R2B truncated from residue 108, S112A mutant; 0% DMSO only, 100% 113 µM cGMP | actives 0.079% (n = 340,000) | P22694+P31323;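 active means activation above a cutoff set at the mean over all compounds plus 3 SD, cut at about 18% in these data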;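 further: higher means more holoenzyme dissociation and a rise in polarization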
Rpn11 inh conf: Rpn11 inhibition confirmation, single concentration | shares compounds with Rpn11 inh | AID 602318 | purified human 26S proteasome, Ub4-pepOG fluorescence polarization; proteasome pretreated with epoxomicin | actives 29% (n = 1,900) | inhibition, % at 20 µM
MMP-2 inh: counter-screen for RPN11 inhibitors: inhibition of human MMP-2; actives 4% (n = 1,900); AID 602330; recombinant MMP-2, FRET peptide cleavage fluorescence; shares compounds with Rpn11 inh; inhibition, % at 20 µM;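 further: human MMP-2 activated beforehand with APMA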
Thrombin inh: blocks bovine thrombin, flagging nonselective RPN11 hits | shares compounds with Rpn11 inh | bovine thrombin cleavage of Ub4-pepOG, fluorescence polarization | inhibition, % at 20 µM | actives 13% (n = 1,900) | AID 602333;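 active means mean inhibition at least 40% at 20 µM, or signal 3 deviations below plate average, so some actives read negative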;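 further: plate controls were thrombin with DMSO for no effect and buffer wells lacking thrombin for full effect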
Target sequence (P00735 whole entry, looked up): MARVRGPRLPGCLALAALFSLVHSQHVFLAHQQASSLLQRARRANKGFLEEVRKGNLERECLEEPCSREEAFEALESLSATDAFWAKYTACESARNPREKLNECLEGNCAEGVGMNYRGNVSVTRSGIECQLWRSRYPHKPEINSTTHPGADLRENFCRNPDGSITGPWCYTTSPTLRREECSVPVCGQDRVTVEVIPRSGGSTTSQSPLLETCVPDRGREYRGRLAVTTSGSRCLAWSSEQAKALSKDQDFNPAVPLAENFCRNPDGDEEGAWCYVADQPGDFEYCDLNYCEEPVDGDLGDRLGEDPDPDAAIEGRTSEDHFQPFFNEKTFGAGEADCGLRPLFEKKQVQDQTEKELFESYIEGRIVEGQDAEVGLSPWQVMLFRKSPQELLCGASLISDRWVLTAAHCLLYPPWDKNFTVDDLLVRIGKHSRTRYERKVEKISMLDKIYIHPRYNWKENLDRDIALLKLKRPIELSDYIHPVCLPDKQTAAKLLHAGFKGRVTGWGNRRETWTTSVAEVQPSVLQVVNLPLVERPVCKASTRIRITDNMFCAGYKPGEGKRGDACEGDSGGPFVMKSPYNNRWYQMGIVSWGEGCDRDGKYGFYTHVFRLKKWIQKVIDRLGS
* hit, by the source's call; i = inactive; nt = no result given; + = active, no number. Unless noted, no stated cut-off is given here; in the data, active means inhibition above about 40%; inactive means the rest.

SMILES	Rpn11 inh	TPT1 inh	CSN inh	PKA-R1A activ	HNF4A DNA FP	PKA-R2B activ	Rpn11 inh conf	MMP-2 inh	Thrombin inh
O=C1CS(=O)(=O)N(Cc2ccc(F)cc2)c2ccccc21	+	nt	-3	0	1	1	-2	-22	-6
Cc1ccc(SCCc2cc[n+](CC(=O)c3ccccc3)cc2)cc1	+	2	14	2	1	-7	2	-7	-9
C=CCn1sc(=N)c(C#N)c1N	+	-3	12	-18	20	-2	2	16	-2
O=c1ccccn1Cc1ccccc1F	i	2	3	-4	1	9	nt	nt	nt
O=C1c2ccccc2C(=O)c2cc(N3CCCCC3)ccc21	+	nt	20	-4	-7	-2	24	-18	21
Clc1cccc(Nc2nc(-c3ccncc3)nc3ccccc23)c1	i	2	0	-11	8	-4	nt	nt	nt
O=C(CCN1C(=O)/C(=C/C=C/c2ccccc2)SC1=S)Nc1ccccn1	+	20	11	3	18	2	-2	-10	-34
Cc1ccnc(NC(=O)Nc2ccc3c(c2)N(C)C(=O)CS3)c1	+	4	13	2	14	0	19	-49	15
COc1ccc(C(O)c2ncc(-c3cccc(C(F)(F)F)c3)[nH]2)cc1 (stereo unspecified)	i	nt	-5	nt	1	nt	nt	nt	nt
CCNC(=S)NNC(=O)c1cccc(Br)c1	+	-3	-3	14	1	-15	-1	9	-7
Clc1ccc(Nc2nc3ccccc3n3nnnc23)cc1	+	-4	3	-5	4	3	11	-23	-3
COc1ccc(-c2nnc(SC)nc2-c2ccc(OC)c([N+](=O)[O-])c2)cc1[N+](=O)[O-]	+	-2	2	11	12	6	21	70*	3
COc1ccc(C2C(C#N)=C(N)Oc3cc(O)ccc32)cc1 (stereo unspecified)	i	nt	-5	6	3	2	nt	nt	nt
COc1cc(C2c3sc(=O)[nH]c3SC3C(=O)N(c4ccc(Br)cc4)C(=O)C32)ccc1O (stereo unspecified)	i	0	1	-2	-1	-9	nt	nt	nt
CC(=O)NN1C(=O)/C(=C\c2ccc(C)cc2)SC1=S	i	-1	-1	-18	3	9	nt	nt	nt
Cn1cc(-c2ccccc2C(N)=O)c(=O)c2cc(Cl)ccc21	i	2	-5	-2	-6	2	nt	nt	nt
COc1ccc(C2SCC(=O)N2CCCN(C)C)cc1 (stereo unspecified)	i	-1	-4	-12	-1	-1	nt	nt	nt
CCCCCCCCCCOC(=O)Cn1c(COc2cccc(C)c2)[n+](C)c2ccccc21	+	4	3	-10	4	-9	9	-3	-33
CCOC(=O)C1=CN(Cc2cccc(F)c2)S(=O)(=O)N(C)C1CCc1ccccc1 (stereo unspecified)	i	nt	-1	-16	2	-1	nt	nt	nt
CC(Sc1nncn1C)C(=O)Nc1ccc(N2CCCCC2)cc1 (stereo unspecified)	i	nt	-2	-3	1	-7	nt	nt	nt
CC(C)c1ccc(OCC(=O)N(Cc2ccccc2)c2ccccn2)cc1	+	-1	0	10	2	4	5	-19	7
COc1cc(/C=N/NC(=O)c2cc3ccccc3cc2O)ccc1OCCN1CCCCC1	+	19	6	-4	13	-10	27	-5	-3
COC1=C/C(=C/c2c(N)n3nc(CC(=O)N4CCCCC4)sc3nc2=O)C=CC1=O	+	8	12	-6	7	-3	39	4	52*
O=C(Cc1cccs1)N1CCC(c2nc3c(nnn3Cc3ccccc3)c(=O)[nH]2)CC1	+	1	3	-4	1	-2	-5	-9	-9
O=C(Nc1ccc(N2CCCC2)cc1)c1cc2ccccc2o1	+	2	19	2	11	-6	23	6	0
SMILES	Rpn11 inh	TPT1 inh	CSN inh	PKA-R1A activ	HNF4A DNA FP	PKA-R2B activ	Rpn11 inh conf	MMP-2 inh	Thrombin inh
Cc1cc2c(c(=O)n1C1CC1)C(c1cccc(Cl)c1)C(C#N)=C(N)O2 (stereo unspecified)	+	-1	1	1	28	-4	8	-1	7
Cc1cccc(N2CCN(C(=O)c3ccc4c(c3)OCCO4)CC2)c1C	i	1	4	2	-2	1	nt	nt	nt
O=C1/C(=C/c2ccco2)Cc2ccccc21	i	-3	4	5	2	14	nt	nt	nt
CCOc1ccccc1NC(=O)c1ccc2c(c1)C(=O)N(C(C)(C)C)C2=O	i	3	1	-9	4	-3	nt	nt	nt
O=C(O)c1ccc(/C=C/c2nc3sc4c(c3c(=O)[nH]2)CCC4)cc1	+	2	7	-6	3	-9	91*	-57	40*
c1ccc2cc(N3CCCCC3)ccc2c1	i	nt	2	2	2	-6	nt	nt	nt
CC(Oc1ccccc1)C(=O)Nc1nnc(S(=O)(=O)N(C)c2ccccc2)s1 (stereo unspecified)	i	-2	-4	-4	-6	3	nt	nt	nt
O=C(O)C(Cc1ccccc1)N1C(=O)/C(=C/c2ccccc2)SC1=S (stereo unspecified)	i	-2	0	-8	0	-5	nt	nt	nt
COc1cc(NC(=S)N(C)CCC#N)c(OC)cc1Cl	i	-4	3	-3	-1	-5	nt	nt	nt
COc1cc(C(=O)N/N=C/c2sc(=O)n(-c3ccccc3)c2Cl)cc(OC)c1OC	i	8	2	-4	11	-8	nt	nt	nt
COc1cc(S(=O)(=O)N2CCN(Cc3ccc4c(c3)OCO4)CC2)ccc1NC(C)=O	+	nt	10	nt	8	nt	4	-11	-7
